# hERG rescue: hERG rescue from dofetilide block, primary screen, cell-based, CHO-hERG, FluxOR thallium flux, dofetilide IC70; Voltage-gated inwardly rectifying potassium channel KCNH2 (Homo sapiens), Q12809; actives 0.51% (n = 310,000); AID 1511, 2009; activation (rescue from dofetilide block), less the hit threshold, % at 10 µM; dofetilide IC70 present;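 active = activation above the mean of controls blocked by dofetilide plus 5 SD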;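 also: thallium influx through hERG after potassium depolarization seen as dye fluorescence rise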
# KCNK9 block: KCNK9 potassium channel inhibitors, primary screen, HEK293 cells, thallium flux. FluxOR thallium flux fluorescence; stronger effect = lower value. B-score at 10 µM. actives 1.2% (n = 310,000);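 active = ratio B-score over 3 SD below the library mean, with starting fluorescence within 5 SD of its mean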;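 also: negative B-score means less thallium flux so channel inhibition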
# Kir21 inh: inhibitors of mouse Kir2.1 inward-rectifier potassium channel | Inward rectifier potassium channel 2 (Mus musculus), P35561 | actives 0.85% (n = 310,000) | B-score at 10 µM | HEK293-Kir2.1, FluxOR thallium flux fluorescence; stronger effect = lower value | AID 1672, 2009;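 active = fluorescence ratio B-score at or below minus 3 SD of library scores, with starting-brightness B-score within 2 SD, cut at about -4.2 in these data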;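 also: channel flux triggered by added potassium and thallium sulfate stimulus; B-score of peak minus minimum fluorescence over baseline after thallium stimulus; more negative B-score means stronger Kir2.1 block with less thallium influx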
# Target sequence (P35561 whole entry, looked up): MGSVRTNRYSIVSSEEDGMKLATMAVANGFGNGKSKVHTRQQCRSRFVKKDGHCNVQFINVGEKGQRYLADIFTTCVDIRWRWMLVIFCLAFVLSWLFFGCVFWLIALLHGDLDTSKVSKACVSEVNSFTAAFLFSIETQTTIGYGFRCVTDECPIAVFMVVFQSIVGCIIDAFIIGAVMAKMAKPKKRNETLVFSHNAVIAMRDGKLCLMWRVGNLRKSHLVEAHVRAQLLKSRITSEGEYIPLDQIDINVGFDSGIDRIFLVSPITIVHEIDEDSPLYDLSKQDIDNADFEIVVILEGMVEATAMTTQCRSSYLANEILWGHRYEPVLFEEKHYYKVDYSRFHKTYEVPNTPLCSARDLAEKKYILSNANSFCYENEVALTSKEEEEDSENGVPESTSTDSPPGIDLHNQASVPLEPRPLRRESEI
# KCNQ1 inh: inhibitors of human KCNQ1 channel, primary screen, cell-based, thallium flux, high-throughput | CHO-K1 KCNQ1, FluxOR thallium flux fluorescence; stronger effect = higher value | B-score at 10 µM | actives 1.3% (n = 310,000) | AID 2642, 2010;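 active = compounds whose thallium flux B-score, printed positive for inhibition, exceeds three library SD while starting fluorescence stays within three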;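 also: channel opened by potassium depolarization with thallium stimulus after 20 min compound exposure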
# KCNK3 block: human KCNK3 channel inhibitors, primary screen, CHO cells, FluxOR thallium flux, B-score | FluxOR fluorescence; stronger effect = lower value | B-score at 10 µM | actives 0.84% (n = 340,000) | AID 602410, 2012;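 active = B-score under library mean minus 4 SD, starting fluorescence ratio at most library mean plus 5 SD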;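 also: more negative B-score means stronger inhibition of thallium flux through KCNK3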
# KCNQ1 pot: potentiators or activators of KCNQ1 channel, primary screen, cell-based, thallium flux, high-throughput. Potassium voltage-gated channel subfamily KQT member 1 (Homo sapiens), P51787. CHO-K1 KCNQ1, thallium flux FluxOR fluorescence; stronger effect = higher value. B-score at 10 µM. actives 0.35% (n = 310,000);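 active = fluorescence ratio B-score, a plate-corrected score, at least three library SD, with initial intensity B-score within 5 SD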
#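 Assay system: CHO-K1 cells stably expressing KCNQ1; Medium: assay buffer with matched DMSO; Also added: K+/Tl+ depolarizing stimulus; Dosing: single dose; Timing: dye 90 min, compound 20 min, room temperature; Measured by: kinetic FluxOR thallium fluorescence, 10-s 1-Hz baseline, 110-s post-stimulus read; Read-out: peak-minus-minimum fluorescence over initial fluorescence, negative-control normalized, B-scored.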
# KCNK3 confirm: retest of human KCNK3 channel inhibitors, confirmation, CHO cells, FluxOR thallium flux, triplicate; ratio percent of control, % at 10 µM; actives 99% (n = 2,400); FluxOR fluorescence; 0% buffer, 100% carvedilol maximal block; shares compounds with KCNK3 block;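 active = ratio percent of control, averaged over triplicates, above buffer control mean plus 5 SD, cut at about 64% in these data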;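 also: ratio is the fluorescence rise from min to max over baseline after thallium stimulus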
# KCNK3 uninduced: thallium flux inhibition in non-induced cells, primary screen, counter-screen for KCNK3 inhibitor project, cell-based, non-induced KCNK3 line, FluxOR thallium, triplicate. shares compounds with KCNK3 block. non-induced KCNK3 parental cells; stronger effect = lower value. thallium flux ratio (lower = more inhibition) at 10 µM. actives 40% (n = 2,400). AID 651747, 2012;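 active = thallium flux ratio, averaged over three wells, more than 5 SD below the buffer control mean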;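 also: host cells are CHO cells without KCNK3 induction; ratio is peak minus trough fluorescence over baseline then normalized to buffer controls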
# Active calls of the source: *; i = inactive; . = no result given. Sampled rows, rich in hits. Any-hit rate of the full collection: about 3.8%.
SMILES,hERG rescue,KCNK9 block,Kir21 inh,KCNQ1 inh,KCNK3 block,KCNQ1 pot,KCNK3 confirm,KCNK3 uninduced
COCc1cc(C)nc(SCc2ccc(Cl)cc2)c1C#N,-6,i,0.43,i,-11*,i,96*,0.15*
C=CCNC1=C(Cl)C(=O)c2ccccc2C1=O,-4,i,0.16,i,i,i,.,.
Cc1nc(N2CCN(c3ccccn3)CC2)c2c(C)c(C(=O)N3CCN(c4cccc(Cl)c4)CC3)sc2n1,-25,i,-0.01,i,-9.4*,i,97*,i
O=C(NCCC(c1ccccc1)c1ccccc1)c1ccc(Br)o1,-10,i,1.9,i,-9.7*,i,114*,i
O=C(CC(c1ccccc1)c1ccccc1)Nc1ccc(Cl)cn1,-4,i,0.22,i,-8.9*,i,109*,i
O=C(N=C1SC2CS(=O)(=O)CC2N1CCc1ccc(F)cc1)C1CCCCC1 (centres undefined),-5,i,-0.02,i,i,i,.,.
CCNc1nc(NCC)n2c(SCC(=O)c3ccccc3F)nnc2n1,-22,i,-0.76,i,i,i,.,.
CC(=Nc1ccc(Br)cc1)c1sc2ccccc2c1O,-8,i,0.2,i,-11*,i,131*,i
COc1ccc(OC)c(NC(=O)CSc2ccc3ccccc3c2)c1,-6,i,-1.2,i,-11*,i,118*,i
C=CCn1c(SCC(=O)NCC2CCCO2)nnc1-c1ccccc1 (centres undefined),-1,i,0.05,i,i,i,.,.
O=C(C1CC(c2ccccc2O)=NO1)N1CCc2ccccc2C1 (centres undefined),-3,i,0.12,i,-9*,i,99*,i
O=C(Nc1cccc(C(F)(F)F)c1)c1cccnc1,-9,i,0.02,i,i,i,.,.
CCC(C)n1c(/C=C/c2ccccc2)nc2ccccc21 (centres undefined),-19,i,0,i,-9.8*,i,88*,i
CCOc1ccc(C(=O)Oc2ccc(NC(C)=O)cc2)cc1,-9,i,0.09,i,.,i,.,.
Cn1ccnc1C(=O)c1ccc(NN)c([N+](=O)[O-])c1,-15,i,-0.08,i,i,i,.,.
O=c1c2ccccc2nc(SCc2nc3ccccc3s2)n1Cc1ccco1,-5,i,0.13,i,-12*,i,127*,0.15*
O=C1CC(NS(=O)(=O)c2ccc(F)cc2)CN1c1ccc2c(c1)OCCO2 (centres undefined),-11,i,0.27,i,i,i,.,.
COc1ccc(CN2C(=O)c3cccc4cccc2c34)cc1F,-9,i,-0.16,i,-9.3*,i,90*,i
COc1ccccc1-[n+]1c(C)cc(/C=C2\Sc3ccccc3N2C)cc1C,-46,i,-24,i,i,i,.,.
Cc1ccc(C)c(N2CCN(C(=O)CCC(=O)N3CCOc4ccc(Cl)cc43)CC2)c1,-5,i,-1.1,i,-10*,i,122*,0.15*
Cc1ccccc1NS(=O)(=O)c1cc(C(=O)N2CCCC2)ccc1Cl,-7,i,-0.76,i,i,i,.,.
O=C(OC(c1ccccc1)c1nccc2ccccc12)c1ccccc1 (centres undefined),.,.,.,.,-11*,.,105*,0.14*
O=C(/C=C\Nc1ccccc1Br)c1ccc2c(c1)OCO2,-10,i,-2.8,i,-12*,i,118*,i
C[C@H](CO)N1C[C@H](C)[C@@H](CN(C)S(=O)(=O)c2ccccc2)Oc2c(NC(=O)CCC(F)(F)F)cccc2C1=O,.,.,.,.,-12*,.,110*,i
COc1ccccc1NC(=O)c1ccc(COc2ccccc2OC)cc1,-8,i,-0.02,i,-8.8*,i,103*,i
SMILES,hERG rescue,KCNK9 block,Kir21 inh,KCNQ1 inh,KCNK3 block,KCNQ1 pot,KCNK3 confirm,KCNK3 uninduced
O=C(Nc1c(F)cccc1F)C1CCN(C(=O)c2cccs2)CC1,-6,i,-1.6,i,i,i,.,.
CCC1=NN2C(=N)/C(=C\c3cccn3-c3ccc(Br)cc3)C(=O)N=C2S1,-8,i,1.9,i,i,i,.,.
COc1ccccc1CNC(=O)C1CCC(CNS(=O)(=O)c2ccc(F)cc2)CC1 (centres undefined),-8,i,-0.39,i,i,i,.,.
Cc1ccc(OCCOc2ccc(S(=O)(=O)N3CCCC3)cc2C(N)=O)cc1,.,.,.,.,i,.,.,.
CCn1ccc(C(=O)Nc2ccc3c(c2)CCC3)n1,-8,i,1.5,i,i,i,.,.
O=C(CC(c1ccccc1)c1ccccc1)Nc1ccc(O)cc1,-9,i,-0.58,i,-9.7*,i,88*,i
O=C(Nc1cccc(NC(=O)c2cccnc2)c1)c1ccccc1,0,i,0.58,i,-9.1*,i,96*,i
Cc1cc(C)cc(OC(C)C(=O)Nc2ccccc2C(=O)NCc2cccnc2)c1 (centres undefined),-8,i,-0.71,i,-9.7*,i,84*,0.16*
CC(C)(C)OC(=O)NCc1ccc(CNC(=O)c2nc[nH]c2C(=O)N2CCN(C(=O)OC(C)(C)C)CC2)cc1,.,.,.,.,i,.,.,.
O=C(Cn1cnc([N+](=O)[O-])n1)c1ccc(O)c(O)c1,-3,-8*,-0.06,i,-9.2*,i,79*,i
CCc1nc(SCC(=O)c2ccccc2)c2ccccc2n1,-7,i,-0.8,i,-9.4*,i,88*,i
C[C@H](CO)N1C[C@H](C)[C@@H](CN(C)Cc2ccc(Cl)c(Cl)c2)Oc2c(NS(=O)(=O)c3cccs3)cccc2C1=O,.,.,.,.,-14*,.,127*,0.14*
Cn1cccc1/C=C1/SC(=S)N(CC(=O)O)C1=O,-11,i,-0.67,i,i,i,.,.
